Legend:
Type in all cases: functional
[1] = Protective index measured as the ratio of HS ED50/MES ED50 values.
Summary of the method: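 Ratio of oral horizontal-screen ED50 to oral MES ED50 in male CF-1 mice. Both ED50s were derived from groups of 12 mice given compound suspended in 5% acacia/water.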

Mus musculus [2] = experiment: Anticonvulsant effect by maximal electroshock assay in mice after peroral administration.; settings: po
Summary of the method: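 Male CF-1 mice, 18–26 g, fasted from food and water 1.5 h; compounds suspended in 5% acacia/water, given orally at 0.01 mL/g. Tested at each compound's time of peak effect. MES: 50 mA ac for 0.1 s via corneal electrodes; protection = no hindlimb tonic extension. Groups of 12 mice at several doses; ED50 and 95% confidence limits computed from dose–effect data.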

Mus musculus [3] = experiment: Anticonvulsant effect by maximal electroshock assay in mice after intravenous administration.
Summary of the method: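 Male CF-1 mice, 18–26 g. Compounds dissolved in 2.5% ethanol–2.5% emulphor/water and injected into the tail vein 5 min before MES: 50 mA ac, 0.1 s, corneal electrodes. Absence of tonic hindlimb extension scored as protection. Groups of 12 mice per dose; ED50 with 95% confidence limits calculated from dose–effect data.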

Mus musculus [4] = experiment: Anticonvulsant effect by horizontal screen assay in mice after peroral administration.; settings: po, in the assay text read “Neurological impairment” for “Anticonvulsant effect”
Summary of the method: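 Neurological impairment in previously trained male CF-1 mice (18–26 g) after oral dosing in 5% acacia/water (0.01 mL/g; 1.5 h food and water deprivation). Each mouse placed on a 13 × 13 cm no. 4 mesh wire screen, which was rotated 180°. Scored on whether it climbed back to the top within 1 min. Groups of 12 per dose; ED50 with 95% confidence limits.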

Mus musculus [5] = experiment: Time to peak anticonvulsant effect was measured after oral dosing in mice.
Summary of the method: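 Time to peak anticonvulsant effect in MES-tested male CF-1 mice after oral dosing (5% acacia/water suspension, 0.01 mL/g, 1.5 h fasted). Used to set the test time for the oral ED50 determinations.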

SMILES | Protective index [1] | ED50 (Mus musculus [2]) [mg/kg] | ED50 (Mus musculus [3]) [mg/kg] | ED50 (Mus musculus [4]) [mg/kg] | TPE (Mus musculus [5]) [h]
Cc1cccc(CO)c1NC(=O)c1ccc(N)cc1 | 6 | 10.9 | 3.9 | 66 | 1
CC(=O)Nc1ccc(C(=O)Nc2c(C)cccc2C)cc1 | 21 | 4.7 | 19.9 | 96.4 | 2
O=C1NC(=O)C(c2ccccc2)(c2ccccc2)N1 [PHENYTOIN] |  | 8.1 |  | 83.7 | 2
Cc1cccc(C)c1NC(=O)c1ccc(N)cc1 [AMELTOLIDE] | 13 | 1.4 | 19.9 | 23 | 0.5
CC(=O)Nc1ccc(C(=O)Nc2c(C)cccc2CO)cc1 |  | > 100 | > 80 |  | 1
